# Activity calls are given as the source filed them. The calls are words filed in the database; no cut-off is given here.
# Columns and labels:
# [1] = Cytotoxicity against Sprague-Dawley rat Cerebral cortex neuron assessed as cell viability at 0.1 uM incubated for 24 hrs by MTT assay relative to control; format: tissue-based; conditions: cerebral cortex neurons, read-out: Activity
# Summary of the method: (§1)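 Primary fetal rat cortical neurons, matured 8 days, treated 24 h at 37 °C with compound (0.1–100 µM; 0.5% DMSO or water vehicle). MTT 0.7 mg/ml was then added for 30 min at 37 °C, and formazan was extracted with isopropanol/formic acid (95:5) and read at 560 nm. Untreated control was set as 100% viability. Four independent experiments.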
# [2] = Cytotoxicity against Sprague-Dawley rat Cerebral cortex neuron assessed as cell viability at 1 uM incubated for 24 hrs by MTT assay relative to control; format: tissue-based; conditions: cerebral cortex neurons, read-out: Activity; summary of the method: as §1
# [3] = Cytotoxicity against Sprague-Dawley rat Cerebral cortex neuron assessed as cell viability at 10 uM incubated for 24 hrs by MTT assay relative to control; format: tissue-based; conditions: cerebral cortex neurons, read-out: Activity; summary of the method: as §1
# [4] = Cytotoxicity against Sprague-Dawley rat Cerebral cortex neuron assessed as cell viability at 25 uM incubated for 24 hrs by MTT assay relative to control; format: tissue-based; conditions: cerebral cortex neurons, read-out: Activity; summary of the method: as §1
# [5] = Cytotoxicity against rat Sprague-Dawley Cerebral cortex neuron assessed as cell viability at 50 uM incubated for 24 hrs by MTT assay relative to control; format: tissue-based; conditions: cerebral cortex neurons, read-out: Activity; summary of the method: as §1
# [6] = Cytotoxicity against Sprague-Dawley rat Cerebral cortex neuron assessed as cell viability at 100 uM incubated for 24 hrs by MTT assay relative to control; format: tissue-based; conditions: cerebral cortex neurons, read-out: Activity; summary of the method: as §1
# [7] = Cytotoxicity against Sprague-Dawley rat Cerebral cortex neuron assessed as LDH activity at 0.1 uM incubated for 24 hrs by LDH assay (reference value: […]); format: tissue-based
# Summary of the method: (§2)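 Primary fetal rat cortical neurons, matured 8 days on poly-D-lysine, exposed 24 h at 37 °C to compound (0.1–100 µM; DMSO 0.5% or water vehicle). LDH released into 100 µl culture medium was measured by kit as the rate of NAD+ reduction (absorbance increase at 490 nm). Positive control was mitomycin C. Four independent experiments.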
# [8] = Cytotoxicity against Sprague-Dawley rat Cerebral cortex neuron assessed as LDH activity at 1 uM incubated for 24 hrs by LDH assay (reference value: […]); format: tissue-based; summary of the method: as §2
# [9] = Cytotoxicity against Sprague-Dawley rat Cerebral cortex neuron assessed as LDH activity at 10 uM incubated for 24 hrs by LDH assay; format: tissue-based; summary of the method: as §2
# [10] = Cytotoxicity against Sprague-Dawley rat Cerebral cortex neuron assessed as LDH activity at 25 uM incubated for 24 hrs by LDH assay (reference value: […]); format: tissue-based; summary of the method: as §2
# [11] = Cytotoxicity against Sprague-Dawley rat Cerebral cortex neuron assessed as LDH activity at 50 uM incubated for 24 hrs by LDH assay (reference value: […]); format: tissue-based; summary of the method: as §2
# [12] = Cytotoxicity against Sprague-Dawley rat Cerebral cortex neuron assessed as LDH activity at 100 uM incubated for 24 hrs by LDH assay (reference value: […]); format: tissue-based; summary of the method: as §2
# [13] = Antioxidant activity in Sprague-Dawley rat Cerebral cortex neuron assessed as total antioxidant capacity by measuring trolox equivalents at 0.1 uM after 24 hrs; format: functional
# Summary of the method: (§3)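 Primary cerebral cortex neurons from rat fetuses, grown on poly-D-lysine in neurobasal medium with fetal calf serum (5% CO2, 37 °C), tested after 8 days in culture. Compounds in DMSO (0.5%) or sterile water were added and incubated 24 h at 37 °C. Cells were washed in ice-cold PBS and homogenized in 0.9% saline. Intracellular TAC (Trolox equiv.) and TOS (H2O2 equiv.) were read by kit. Ascorbic acid 10 µM (TAC) and H2O2 25 µM (TOS) served as positive controls. Four independent experiments.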
# [14] = Antioxidant activity in Sprague-Dawley rat Cerebral cortex neuron assessed as total antioxidant capacity by measuring trolox equivalents at 1 uM after 24 hrs; format: functional; summary of the method: as §3
# [15] = Antioxidant activity in Sprague-Dawley rat Cerebral cortex neuron assessed as total antioxidant capacity by measuring trolox equivalents at 10 uM after 24 hrs; format: functional; summary of the method: as §3
# [16] = Antioxidant activity in Sprague-Dawley rat Cerebral cortex neuron assessed as total antioxidant capacity by measuring trolox equivalents at 25 uM after 24 hrs; format: functional; summary of the method: as §3
# [17] = Antioxidant activity in Sprague-Dawley rat Cerebral cortex neuron assessed as total antioxidant capacity by measuring trolox equivalents at 50 uM after 24 hrs; format: functional; summary of the method: as §3
# [18] = Antioxidant activity in Sprague-Dawley rat Cerebral cortex neuron assessed as total antioxidant capacity by measuring trolox equivalents at 100 uM after 24 hrs; format: functional; summary of the method: as §3
# [19] = Antioxidant activity in Sprague-Dawley rat Cerebral cortex neuron assessed as total oxidative stress level by measuring H2O2 equivalents at 0.1 uM after 24 hrs (reference value: 2.3 +/- 0.3 umol/L); format: functional; summary of the method: as §3
# [20] = Antioxidant activity in Sprague-Dawley rat Cerebral cortex neuron assessed as total oxidative stress level by measuring H2O2 equivalents at 1 uM after 24 hrs (reference value: 2.3 +/- 0.3 umol/L); format: functional; summary of the method: as §3
# [21] = Antioxidant activity in Sprague-Dawley rat Cerebral cortex neuron assessed as total oxidative stress level by measuring H2O2 equivalents at 10 uM after 24 hrs (reference value: 2.3 +/- 0.3 umol/L); format: functional; summary of the method: as §3
# [22] = Antioxidant activity in Sprague-Dawley rat Cerebral cortex neuron assessed as total oxidative stress level by measuring H2O2 equivalents at 25 uM after 24 hrs (reference value: 2.3 +/- 0.3 umol/L); format: functional; summary of the method: as §3
# [23] = Antioxidant activity in Sprague-Dawley rat Cerebral cortex neuron assessed as total oxidative stress level by measuring H2O2 equivalents at 50 uM after 24 hrs (reference value: 2.3 +/- 0.3 umol/L); format: functional; summary of the method: as §3
# [24] = Antioxidant activity in Sprague-Dawley rat Cerebral cortex neuron assessed as total oxidative stress level by measuring H2O2 equivalents at 100 uM after 24 hrs (reference value: 2.3 +/- 0.3 umol/L); format: functional; summary of the method: as §3
# [25] = target: Sigma non-opioid intracellular receptor 1 (Cavia porcellus, UniProt Q60492); assay: Displacement of [3H]-(+)-pentazocine from sigma1 receptor in guinea pig brain membrane incubated for 150 mins by liquid scintillation counting method; format: cell membranes
# Chain of Sigma non-opioid intracellular receptor 1 (Q60492 whole entry): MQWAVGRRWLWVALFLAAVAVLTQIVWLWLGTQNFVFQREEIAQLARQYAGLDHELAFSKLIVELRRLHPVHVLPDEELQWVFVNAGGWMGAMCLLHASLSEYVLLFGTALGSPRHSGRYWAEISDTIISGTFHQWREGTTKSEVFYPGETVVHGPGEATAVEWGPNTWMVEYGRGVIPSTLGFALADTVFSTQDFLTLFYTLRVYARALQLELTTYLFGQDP
# Summary of the method: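 Guinea pig brain membranes (500 µg protein) in 50 mM Tris-HCl pH 7.4 with 3 nM [3H]-(+)-pentazocine. […] Incubated 150 min at 37 °C, then filtered on PEI-soaked GF/B filters and counted by scintillation. Ki obtained by EBDA/LIGAND; three determinations.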
# [26] = Displacement of [3H]-DTG from Sigma 2 receptor in guinea pig brain membrane incubated for 120 mins in presence of sigma1 blocker (+)-SKF-10047 by liquid scintillation counting method; format: cell membranes, Cavia porcellus
# Cavia porcellus = species on record: Cavia porcellus; assay: Selectivity ratio of Ki for displacement of [3H]-DTG from sigma2 receptor in guinea pig brain membrane to Ki for displacement of [3H]-(+)-pentazocine from sigma1 receptor in guinea pig brain membrane; format: cell membranes
# Mus musculus [27] = assay: In vivo agonist activity at sigma 1 receptor in Swiss […] mouse assessed as modulation of morphine-induced analgesic effect by measuring tail flick latency at 1 mg/kg, ip measured after 90 mins by radiant heat tail-flick method; format: functional, organism-based
# Mus musculus [28] = assay: In vivo agonist activity at sigma 1 receptor in Swiss […] mouse assessed as modulation of morphine-induced analgesic effect by measuring tail flick latency at 1 mg/kg, ip preincubated for 45 mins followed by morphine treatment after 90 mins by radiant heat tail-flick method; format: functional, organism-based; conditions: time 135.0 min
Compound,"viability at 24 h, 0.1 µM [1]","viability at 24 h, 1 µM [2]","viability at 24 h, 10 µM [3]","viability at 24 h, 25 µM [4]","viability at 24 h, 50 µM [5]","viability at 24 h, 100 µM [6]",Activity [7],Activity [8],Activity [9],Activity [10],Activity [11],Activity [12],TAC [13],TAC [14],TAC [15],TAC [16],TAC [17],TAC [18],Activity [19],Activity [20],also measured
O=C(O)CCCC[C@@H]1CCSS1 [THIOCTIC ACID],98.6%,97.9%,98.1%,97.2%,96.4%,95.9%,0.27 mU/ml,0.28 mU/ml,0.28 mU/ml,0.27 mU/ml,0.29 mU/ml,0.29 mU/ml,10.7 mmol/L,10.5 mmol/L,10.9 mmol/L,11.2 mmol/L,12.1 mmol/L,13.5 mmol/L,0.4 µmol/L,0.5 µmol/L,Activity [21]: 0.4 µmol/L; Activity [22]: 0.4 µmol/L; Activity [23]: 0.5 µmol/L; Activity [24]: 0.5 µmol/L
O=C(CCCC[C@@H]1CCSS1)OC1CCN(Cc2ccccc2)CC1,100%,98.7%,96.4%,96.6%,97.4%,96.2%,0.3 mU/ml,0.28 mU/ml,0.3 mU/ml,0.32 mU/ml,0.34 mU/ml,0.32 mU/ml,10.9 mmol/L,10.7 mmol/L,10.9 mmol/L,11.3 mmol/L,10.9 mmol/L,11 mmol/L,0.4 µmol/L,0.4 µmol/L,Ki [25]: 17.7 nM; Ki [26]: 1870 nM; Ratio Ki (Cavia porcellus): 106; Activity (Mus musculus [27]): inactive; Activity (Mus musculus [28]): Active; Activity [21]: 0.4 µmol/L; Activity [22]: 0.5 µmol/L; Activity [23]: 0.5 µmol/L; Activity [24]: 0.5 µmol/L
O=C(CCCC[C@@H]1CCSS1)N1CCN(Cc2ccccc2)CC1,98.5%,98.7%,96.5%,96.6%,95.7%,95.8%,0.3 mU/ml,0.32 mU/ml,0.32 mU/ml,0.3 mU/ml,0.3 mU/ml,0.32 mU/ml,10.2 mmol/L,10.5 mmol/L,10.8 mmol/L,13 mmol/L,12.8 mmol/L,11.2 mmol/L,0.5 µmol/L,0.5 µmol/L,Ki [25]: 6.1 nM; Ki [26]: 1240 nM; Ratio Ki (Cavia porcellus): 204; Activity [21]: 0.4 µmol/L; Activity [22]: 0.4 µmol/L; Activity [23]: 0.4 µmol/L; Activity [24]: 0.5 µmol/L
O=C1O[C@H]([C@@H](O)CO)C(O)=C1O [ASCORBIC ACID],–,–,–,–,–,–,–,–,–,–,–,–,–,–,26.9 mmol/L,–,–,–,–,–,–
CO[C@@]12[C@H](COC(N)=O)C3=C(C(=O)C(C)=C(N)C3=O)N1C[C@@H]1N[C@@H]12 [MITOMYCIN],–,–,46.1%,–,–,–,–,–,2.23 mU/ml,–,–,–,–,–,–,–,–,–,–,–,–

# — ChEMBL document CHEMBL4715728, “New bifunctional antioxidant/σ1 agonist ligands: Preliminary chemico-physical and biological evaluation” (Bioorg Med Chem, 2016)
